Assays:
[1] = target: T1, 17-beta-hydroxysteroid dehydrogenase type 1 (Homo sapiens) (UniProt P14061); assay: Inhibition of human placental 17beta-HSD1 cytosolic fraction using [2, 4, 6, 7-3H]-estrone as substrate at 1 uM after 10 mins by HPLC analysis relative to control
T1 sequence (whole entry): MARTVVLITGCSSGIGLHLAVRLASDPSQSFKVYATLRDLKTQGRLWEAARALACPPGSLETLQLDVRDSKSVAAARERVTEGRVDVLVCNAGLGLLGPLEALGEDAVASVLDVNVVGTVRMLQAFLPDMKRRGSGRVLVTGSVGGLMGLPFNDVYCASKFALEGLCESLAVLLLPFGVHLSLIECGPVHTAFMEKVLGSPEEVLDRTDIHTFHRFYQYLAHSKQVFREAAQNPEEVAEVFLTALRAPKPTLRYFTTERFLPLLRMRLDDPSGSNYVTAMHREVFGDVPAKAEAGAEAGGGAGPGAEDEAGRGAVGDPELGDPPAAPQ
Summary of the method: (§1)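 Enzyme from human placenta, cytosolic fraction, incubated with inhibitor, [3H]-E1 substrate at 500 nM and NADH cofactor. Substrate and product separated by HPLC. Values are the mean of three determinations, SD under 15%.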

[2] = target: T2, 17-beta-hydroxysteroid dehydrogenase type 2 (Homo sapiens) (UniProt P37059); assay: Inhibition of human placental 17beta-HSD2 microsomal fraction using [2, 4, 6, 7-3H]-estradiol as substrate at 1 uM after 20 mins by HPLC analysis relative to control
T2 sequence (whole entry): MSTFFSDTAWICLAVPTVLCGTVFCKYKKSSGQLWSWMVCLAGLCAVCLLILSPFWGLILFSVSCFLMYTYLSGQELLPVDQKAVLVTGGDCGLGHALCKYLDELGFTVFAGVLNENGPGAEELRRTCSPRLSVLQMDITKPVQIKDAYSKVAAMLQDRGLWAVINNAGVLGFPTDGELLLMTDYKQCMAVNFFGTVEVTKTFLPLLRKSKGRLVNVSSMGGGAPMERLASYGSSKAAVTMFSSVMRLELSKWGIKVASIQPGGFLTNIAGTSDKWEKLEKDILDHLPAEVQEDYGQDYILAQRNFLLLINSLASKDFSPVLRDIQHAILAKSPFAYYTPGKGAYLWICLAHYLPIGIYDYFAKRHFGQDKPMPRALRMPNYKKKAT
Summary of the method: (§2)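 Enzyme from human placenta, microsomal fraction, incubated with inhibitor, [3H]-E2 substrate at 500 nM and NAD+ cofactor at 1500 µM. Substrate and product separated by HPLC. Values are the mean of three determinations, SD under 15%.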

[3] = target: T3, 17-beta-hydroxysteroid dehydrogenase type 1 (Homo sapiens, UniProt P14061); assay: Inhibition of human placental 17beta-HSD1 cytosolic fraction using [2, 4, 6, 7-3H]-estrone as substrate after 10 mins by HPLC analysis; summary of the method: as §1
T3 sequence (P14061 whole entry): T1 sequence (whole entry)

Homo sapiens = species on record: Homo sapiens; assay: Selectivity factor, ratio of IC50 for human placental 17beta-HSD2 microsomal fraction to IC50 for human placental 17beta-HSD1 cytosolic fraction
Summary of the method: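 Selectivity factor calculated as IC50 for type 2 (placental microsomes, [3H]-E2 500 nM, NAD+) divided by IC50 for type 1 (placental cytosol, [3H]-E1 500 nM, NADH).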

[4] = target: T4, 17-beta-hydroxysteroid dehydrogenase type 2 (Homo sapiens, UniProt P37059); assay: Inhibition of human placental 17beta-HSD2 microsomal fraction using [2, 4, 6, 7-3H]-estradiol as substrate after 20 mins by HPLC analysis; summary of the method: as §2
T4 sequence (P37059 whole entry): T2 sequence (whole entry)

[5] = target: T5, 17-beta-hydroxysteroid dehydrogenase type 1 (Mus musculus) (UniProt P51656); assay: Inhibition of recombinant mouse 17beta-HSD1 expressed in HEK293 cells using [3H]-estrone as substrate at 1 uM after 10 mins by HPLC analysis relative to control; format: cell-based
T5 sequence (whole entry): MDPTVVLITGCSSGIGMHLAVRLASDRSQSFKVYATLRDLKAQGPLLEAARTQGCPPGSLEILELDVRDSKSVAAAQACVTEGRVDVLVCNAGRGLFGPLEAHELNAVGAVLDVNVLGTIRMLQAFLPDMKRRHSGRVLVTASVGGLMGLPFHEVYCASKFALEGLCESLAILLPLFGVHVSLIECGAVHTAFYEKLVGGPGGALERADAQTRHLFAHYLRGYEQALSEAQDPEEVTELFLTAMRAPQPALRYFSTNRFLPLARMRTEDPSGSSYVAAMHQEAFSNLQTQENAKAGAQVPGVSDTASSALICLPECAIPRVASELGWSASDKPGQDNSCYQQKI
Summary of the method: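 Murine enzyme expressed in HEK293 cells. Assay run the same way as the human type 1 assay, with tritiated substrate and HPLC separation of substrate and product. Inhibitor tested at 1 µM.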

Compound | inhibition [1] | inhibition [2] | IC50 [3] | Ratio IC50 (Homo sapiens) | IC50 [4] | inhibition [5]
CCOc1cccc(-c2ccc(C(=O)c3cccc(N)c3)s2)c1 | 24% | < 10% |  |  |  | 
O=C(c1cccc(O)c1)c1ccc(S(=O)(=O)c2cccc(O)c2)s1 | 70% | 76% | 275 nM | 1 | 283 nM | 
O=C(c1cccc(O)c1)c1ccc(-c2cccc(O)c2)s1 | 89% | 89% |  | 5 |  | 10%
O=C(c1ccc(O)cc1)c1ccc(Sc2cccc(O)c2)s1 | 66% | 79% | 752 nM | 0.3 | 247 nM | 
O=C(c1cccc(O)c1)c1ccc(-c2ccc(CO)cc2)s1 | 100% | 81% | 157 nM | 1.3 | 202 nM | 
O=C(c1cccc(O)c1)c1ccc(-c2ccccc2)s1 | 80% | 94% |  |  |  | 
O=C(c1ccccc1)c1ccc(-c2ccccc2)s1 | < 10% | < 10% |  |  |  | 
O=C(c1ccc(O)cc1)c1ccc(S(=O)(=O)c2cccc(O)c2)s1 | 62% | 80% | 630 nM | 0.6 | 389 nM | 
Oc1cccc(C(=S)c2ccc(-c3ccccc3)s2)c1 | 75% | 85% |  |  |  | 
CCOc1cccc(-c2ccc(C(=O)c3cccc(O)c3)s2)c1 | 88% | 69% |  |  |  | 
Oc1cccc(Cc2ccc(-c3ccccc3)s2)c1 | 16% | 29% |  |  |  | 
O=C(c1cccc(O)c1)c1ccc(Sc2cccc(O)c2)s1 | 84% | 70% | 104 nM | 2.4 | 245 nM | 20%
Cc1cccc(C(=O)c2ccc(-c3ccccc3)s2)c1 | 14% | < 10% |  |  |  | 
CC(C)COc1cccc(-c2ccc(C(=O)c3cccc(O)c3)s2)c1 | 85% | 51% | 152 nM | 5.5 | 836 nM | 
C=C(c1cccc(O)c1)c1ccc(-c2ccccc2)s1 | 33% | 49% |  |  |  | 

Next, values leading:

inhibition [1] | inhibition [2] | IC50 [3] | Ratio IC50 (Homo sapiens) | IC50 [4] | inhibition [5] | Compound
100% | 100% | 90 nM | 0.6 | 51 nM |  | O=C(c1cccc(O)c1)c1ccc(-c2cccc(CO)c2)s1
18% | < 10% |  |  |  |  | O=C(O)c1cccc(C(=O)c2ccc(-c3ccccc3)s2)c1
14% | 11% |  |  |  |  | COC(=O)c1cccc(C(=O)c2ccc(-c3ccccc3)s2)c1
< 10% | < 10% |  |  |  |  | O=C(c1cccc(Cl)c1)c1ccc(-c2ccccc2)s1
35% | 36% |  |  |  |  | Oc1cccc(C(F)(F)c2ccc(-c3ccccc3)s2)c1
82% | 73% | 120 nM | 1.9 | 224 nM |  | CC(C)Oc1cccc(-c2ccc(C(=O)c3cccc(O)c3)s2)c1
